The nature of data set [1]: folding enthalpy; higher = less favourable; fluorescence melt of hairpins on a sequencing array, two-state fit. The settings on record: sodium 0.088 M. The method, boiled down: (§1)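 Melting temperature and folding enthalpy were derived from bootstrapped two-state fits. The fitted temperatures were raised by 9.35 °C to agree with UV melts, and four replicates were combined by inverse variance. The underlying data were Cy3 fluorescence images of library hairpins, with annealed Cy3 and quencher oligos, on a sequenced MiSeq flow cell in 50 mM Na-HEPES pH 8.0, 25 mM NaCl, taken in 2.5 °C steps up to 60 °C, normalised to pre-quench Cy3 and to control constructs.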

The nature of data set [2]: melting temperature; fluorescence melt of hairpins on a sequencing array, two-state fit, raised by 9.35 °C to match UV melts. Conditions: sodium 0.088 M. The method, boiled down:
as §1

For the sequence GTCCCCGAAAGGGCGGAC ((((((....)))..))), the folding enthalpy in data set [1] is -15.4 kcal/mol. For the same sequence, the Tm in data set [2] worked out at 42.8 °C.

Consider GTCCCCGAAAGGGGGAC ((((((....))).))), for which, in data set [1], the folding enthalpy is -17.1 kcal/mol. The Tm in data set [2] came out at 68.5 °C.

For GTCCCCGAAAGGGTGAC ((((((....))).))), the folding enthalpy in data set [1] is -22.6 kcal/mol. For the same sequence, the Tm in data set [2] came to 53.3 °C.

With GTCCCCGGAAACGAGGAC ((((.((....)).)))), the folding enthalpy in data set [1] is -32.1 kcal/mol. In addition, the Tm in data set [2] was 48 °C.

As to GTCCCCGGAAACGGAGAC (((.(((....))).))), the folding enthalpy in data set [1] is -28 kcal/mol. Further, the Tm in data set [2] was 47.7 °C.

As for GTCCCGGGAAACCGGAAC ((.((((....)))).)), in data set [1], the folding enthalpy was -14.9 kcal/mol. Moreover, the Tm in data set [2] came out at 44.4 °C.

With GTCCCTACGAAAGTAGAC (((..(((....)))))), the folding enthalpy in data set [1] was -9.91 kcal/mol. For the same sequence, the Tm in data set [2] came out at 25.9 °C.

Turning to GTCCCTCGAAAGAGTGAC (((.(((....))).))), the folding enthalpy in data set [1] is -31.9 kcal/mol. Moreover, the Tm in data set [2] turned out to be 45.3 °C.

Turning to GTCCCTGCGAAAGCAGAC (((..(((....)))))), in data set [1], the folding enthalpy is -7.38 kcal/mol. In addition, the Tm in data set [2] was 32.2 °C.

In the case of GTCCCTGGAAACAAGGAC ((((.((....)).)))), the folding enthalpy in data set [1] was -20 kcal/mol. Moreover, the Tm in data set [2] stood at 34.7 °C.

GTCCCTGGAAACGGGGAC (((((.(....).))))): the folding enthalpy in data set [1] is -49 kcal/mol. The Tm in data set [2] worked out at 56.4 °C.

Regarding GTCCGACCGAAAGGTGAC (((..(((....)))))), the folding enthalpy in data set [1] is -16.6 kcal/mol. The Tm in data set [2] was 36.6 °C.

As for GTCCGACGAAAGTCAGAC (((.(((....))).))), the folding enthalpy in data set [1] was -23.5 kcal/mol. In addition, the Tm in data set [2] amounted to 50 °C.

For GTCCGAGGAAACTCAGAC (((.(((....))).))), the folding enthalpy in data set [1] is -21.4 kcal/mol. Moreover, the Tm in data set [2] worked out at 35.9 °C.

For GTCCGAGGAAACTTGGAC ((((.((....)).)))), the folding enthalpy in data set [1] was -29.9 kcal/mol. Further, in data set [2], the Tm was determined as 51 °C.

As to GTCCGCACGAAAGTGGAC (((..(((....)))))), the folding enthalpy in data set [1] is -19.6 kcal/mol. The Tm in data set [2] was found to be 47.1 °C.

Regarding GTCCGCCCGAAAGGGGAC (((..(((....)))))), the folding enthalpy in data set [1] is -18.7 kcal/mol. Further, in data set [2], the Tm was 47.3 °C.

In the case of GTCCGCCGAAAGGCCGAC (((.(((....))).))), the folding enthalpy in data set [1] was -20.5 kcal/mol. In addition, in data set [2], the Tm worked out at 49.2 °C.

Take GTCCGCGAAAGCGAAGAC ((((((....)))..))): the folding enthalpy in data set [1] is -17.4 kcal/mol. In data set [2], the Tm stood at 45.4 °C.

Consider GTCCGCGAAAGCGGCGAC ((((((....)))..))), for which, in data set [1], the folding enthalpy was -10.7 kcal/mol. The Tm in data set [2] came to 67 °C.

GTCCGCGAAAGCGGGAC ((((((....))).))): the folding enthalpy in data set [1] is -12.4 kcal/mol. In data set [2], the Tm turned out to be 63.5 °C.

Consider GTCCGCGAAAGCGTGAC ((((((....))).))), for which, in data set [1], the folding enthalpy is -19.8 kcal/mol. Further, the Tm in data set [2] came to 58 °C.

As to GTCCGGAAACGGAC (((((....))))), the folding enthalpy in data set [1] was -28.2 kcal/mol. Further, the Tm in data set [2] came out at 67.4 °C.

GTCCGGCGAAAGCCGAC (((.(((....)))))): in data set [1], the folding enthalpy is -9.75 kcal/mol. The Tm in data set [2] was 49.1 °C.

Take GTCCGTCGAAAGACGAC (((.(((....)))))): the folding enthalpy in data set [1] is -13.4 kcal/mol. Besides, the Tm in data set [2] was found to be 50.6 °C.

As to GTCCTCGAAAGAGGCGAC ((((((....)))..))), the folding enthalpy in data set [1] is -17 kcal/mol. In data set [2], the Tm was found to be 50.9 °C.

Regarding GTCCTCGAAAGAGGGGAC ((((((....)))..))), the folding enthalpy in data set [1] is -11.6 kcal/mol. Further, in data set [2], the Tm worked out at 43.6 °C.

Take GTCCTCGGAAACAAGGAC (((((.(....).))))): in data set [1], the folding enthalpy was -25.8 kcal/mol. Moreover, the Tm in data set [2] was determined as 39.3 °C.

Turning to GTCCTCGGAAACGAAGAC (((.(((....))).))), the folding enthalpy in data set [1] is -26 kcal/mol. The Tm in data set [2] amounted to 38 °C.

As for GTCCTCGGAAACGGGGAC ((((.((....)).)))), the folding enthalpy in data set [1] was -45.3 kcal/mol. The Tm in data set [2] turned out to be 55.7 °C.

On to GTCCTGGGAAACCAGGAC (((((((....))))))), for which the folding enthalpy in data set [1] is -36 kcal/mol. In addition, the Tm in data set [2] was 66.7 °C.

With GTCCTGGGAAACCGGGAC ((((.((....)).)))), the folding enthalpy in data set [1] is -39.2 kcal/mol. Besides, the Tm in data set [2] worked out at 55.7 °C.

On to GTCCTGTCGAAAGACGAC (((..(((....)))))), for which the folding enthalpy in data set [1] is -11.2 kcal/mol. Also, the Tm in data set [2] was determined as 34.1 °C.

On to GTCCTTCCGAAAGGAGAC (((..(((....)))))), for which the folding enthalpy in data set [1] is -11.4 kcal/mol. For the same sequence, in data set [2], the Tm is 28.1 °C.

Consider GTCCTTCGAAAGAACGAC (((.(((....))).))), for which the folding enthalpy in data set [1] was -23.3 kcal/mol. Besides, the Tm in data set [2] turned out to be 33.5 °C.

Turning to GTCCTTGCGAAAGCAGAC (((..(((....)))))), the folding enthalpy in data set [1] is -12.3 kcal/mol. For the same sequence, in data set [2], the Tm is 32.3 °C.

As for GTCGAAGGAAACTCCGAC ((((.((....)).)))), the folding enthalpy in data set [1] was -27.6 kcal/mol. Also, the Tm in data set [2] turned out to be 42.1 °C.

Values taken from the array DNA melting data of Ke et al. (doi:10.1101/2024.01.08.574731).
